Each structure is given as a SMILES string.

Assay [1] concerns Cricetinae gen. sp. Kind of assay: Total cultures(12) versus active (3) at 10e-9 M conc. in hamster tracheal organ culture assay (TOC). Format: functional, Trachea. Put shortly:
(§1)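 Tracheas from Syrian golden hamsters kept on a vitamin A deficient diet from birth to 30–32 days old. Cultured serum-free (CMRL 1066 with insulin, hydrocortisone, glutamine, antibiotics), one explant per dish, 50% O2/45% N2/5% CO2, 36 °C, rocked. 3 days without retinoid, then 7 days with retinoid, medium renewed three times. Histology on day 10. Active means keratin/keratohyaline granules absent. Usually duplicate, 6–7 tracheas per concentration.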

For assay [2], the system named is Cricetinae gen. sp. Kind of assay: Total cultures(14) versus active (4) at 10e-8 M conc. in hamster tracheal organ culture assay (TOC). Format: functional, Trachea. An outline of the steps:
as §1

Assay [3] deals with Cricetinae gen. sp. Kind of assay: Total cultures(6) versus active (1) at 10e-10 M conc. in hamster tracheal organ culture assay (TOC). Format: functional, Trachea. Put shortly:
as §1

The subject of assay [4] is Cricetinae gen. sp. As to the kind of experiment: ED50 of retinoid required to effect reversal of keratinization. Format: functional. Put shortly: as §1
Assay [5] concerns Cricetinae gen. sp. Kind of assay: Relative potency with respect to retinoic acid in hamster tracheal organ culture assay (TOC). Format: functional, Cricetulus griseus, Trachea.
Assay [6] concerns the target T1, Ornithine decarboxylase (Mus musculus) (UniProt P00860).
T1 sequence (whole entry): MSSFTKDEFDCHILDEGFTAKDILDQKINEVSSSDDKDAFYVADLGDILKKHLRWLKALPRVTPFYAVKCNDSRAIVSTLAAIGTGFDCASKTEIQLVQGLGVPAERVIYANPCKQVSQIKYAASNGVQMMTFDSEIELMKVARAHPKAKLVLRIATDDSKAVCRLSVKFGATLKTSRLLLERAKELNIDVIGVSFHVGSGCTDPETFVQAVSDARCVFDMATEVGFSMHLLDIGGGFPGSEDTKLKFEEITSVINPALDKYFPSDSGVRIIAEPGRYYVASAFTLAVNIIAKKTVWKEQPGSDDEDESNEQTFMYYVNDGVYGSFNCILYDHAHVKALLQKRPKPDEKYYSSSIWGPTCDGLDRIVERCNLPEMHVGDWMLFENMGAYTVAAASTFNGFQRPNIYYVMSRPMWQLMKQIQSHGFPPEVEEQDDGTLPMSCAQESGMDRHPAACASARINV
Kind of assay: Percent inhibition of the induction of ornithine decarboxylase at 1.7 nmol in mouse dorsal epidermis (ODC assay). Format: functional.

Assay [7] deals with T1, Ornithine decarboxylase (Mus musculus). Kind of assay: Percent inhibition of the induction of ornithine decarboxylase at 17 nmol dose in mouse dorsal epidermis (ODC assay). Format: functional.

In the case of `CCOC(=O)c1ccc(/C=C(C)/C=C/C2=C(C)CCCC2(C)C)o1`, the values for the Active/total cultures with Cricetinae gen. sp. [1], with Cricetinae gen. sp. [2] and in the assay on Cricetinae gen. sp. [3] were 25%, 29% and 17%, respectively. Further, the ED50 with Cricetinae gen. sp. [4] was 0.02 nM. Besides, the Relative activity with Cricetinae gen. sp. [5] was <<0.1. Besides, the inhibition of control in assay [6] and in assay [7] was 9% in each case.

(Values after ChEMBL document CHEMBL1122284, “Aromatic retinoic acid analogues. 2. Synthesis and pharmacological activity” (1983).)
